ChEMBL document CHEMBL1781899, “Synthesis of N-substituted 2-[(1E)-alkenyl]-4-(1H)-quinolone derivatives as antimycobacterial agents against non-tubercular mycobacteria” (Eur J Med Chem, 2011)
Converted amounts (≈) assume the structure as drawn.

Experiments:
[1] = Cytotoxicity against human MRC5 cells assessed as cell viability at 100 uM after 72 hrs by XTT assay; format: cell-based; conditions: read-out: Activity
In short: (§1)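 MRC-5 cells seeded at 5 × 10^4 cells/well and grown 24 h in MEM. Compounds came from fresh ethanol stocks; solvent control was 0.1% ethanol. 72 h exposure at 37 °C, 5% CO2. XTT plus electron-coupling reagent (50:1) added for 4 h. Viability expressed as % of solvent control, triplicate on at least two plates (n = 6), mean ± SEM.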

[2] = Cytotoxicity against human MRC5 cells assessed as cell viability at 30 uM after 72 hrs by XTT assay; format: cell-based; conditions: read-out: Activity; in short: as §1
[3] = tested on: Mycolicibacterium smegmatis; test: Antimycobacterial activity against Mycobacterium smegmatis ATCC 14468 after 3 days by MTT assay; format: functional; conditions: ATCC 14468, 72 h
Mycolicibacterium phlei = test: Antimycobacterial activity against Mycobacterium phlei ATCC 11758 after 3 days by MTT assay; format: functional; conditions: ATCC 11758, 72 h
[4] = tested on: Mycolicibacterium smegmatis; test: Antimycobacterial activity against Mycobacterium smegmatis mc2155 after 3 days by MTT assay; format: functional; conditions: mc2155, 72 h
In short: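 Broth microdilution MIC. Inoculum grown on Columbia blood agar with 7% defibrinated horse blood, suspended in 0.9% NaCl to 5 × 10^5 cells/mL. Sterile, growth and isoniazid controls were included. Incubated 3 days at 37 °C; methanolic MTT added, dark violet indicating growth. Tests repeated three times.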

[5] = tested on: Mycolicibacterium fortuitum; test: Antimycobacterial activity against Mycobacterium fortuitum ATCC 6841 after 3 days by MTT assay; format: functional; conditions: ATCC 6841, 72 h
[6] = Cytotoxicity against human MRC5 cells assessed as cell viability at 0.12 uM after 72 hrs by XTT proliferation assay; format: cell-based; conditions: read-out: Activity

Row | Compound | viability at 72 h, 100 µM [1] | viability at 72 h, 30 µM [2] | MIC [3] | MIC (Mycolicibacterium phlei) | MIC [4] | MIC [5] | viability at 72 h, 0.12 µM [6]
1 | CCCCCCCCCC/C=C/c1cc(=O)c2ccccc2n1CCCCC | 0.25% | 31.6% | 8 µg/mL (≈ 21 µM) | – | – | – | –
2 | CCCCCCC/C=C/c1cc(=O)c2ccccc2n1CC | 52.6% | 96.6% | 8 µg/mL (≈ 26.9 µM) | – | – | – | –
3 | CCCCCCC/C=C/c1cc(=O)c2ccccc2n1CCC | 7.4% | 32.9% | 4 µg/mL (≈ 12.8 µM) | – | – | – | –
4 | C=CCn1c(/C=C/CCCCCCC)cc(=O)c2ccccc21 | 0.53% | 10.1% | 8 µg/mL (≈ 25.9 µM) | – | – | – | –
5 | C#CCn1c(/C=C/CCCCCCC)cc(=O)c2ccccc21 | 63.9% | 71.1% | 2 µg/mL (≈ 6.51 µM) | 4 µg/mL (≈ 13 µM) | 2 µg/mL (≈ 6.51 µM) | 32 µg/mL (≈ 104 µM) | –
6 | CCCCCCCC/C=C/c1cc(=O)c2ccccc2n1CC | 0.53% | 39.2% | 4 µg/mL (≈ 12.8 µM) | – | – | – | –
7 | CCCCCCCC/C=C/c1cc(=O)c2ccccc2n1CCC | 0.5% | 56.1% | 2 µg/mL (≈ 6.14 µM) | 2 µg/mL (≈ 6.14 µM) | 2 µg/mL (≈ 6.14 µM) | 2 µg/mL (≈ 6.14 µM) | –
8 | C=CCn1c(/C=C/CCCCCCCC)cc(=O)c2ccccc21 | 0.63% | 33% | 2 µg/mL (≈ 6.18 µM) | 2 µg/mL (≈ 6.18 µM) | 1 µg/mL (≈ 3.09 µM) | 4 µg/mL (≈ 12.4 µM) | –
9 | C#CCn1c(/C=C/CCCCCCCC)cc(=O)c2ccccc21 | 0.4% | 43.6% | 16 µg/mL (≈ 49.8 µM) | – | – | – | –
10 | CCCCCCCC/C=C/c1cc(=O)c2ccccc2n1CCCCC | 0.46% | 61.7% | 2 µg/mL (≈ 5.66 µM) | 4 µg/mL (≈ 11.3 µM) | 1 µg/mL (≈ 2.83 µM) | 4 µg/mL (≈ 11.3 µM) | –
11 | C#CCn1c(/C=C/CCCCCCCCC)cc(=O)c2ccccc21 | 26.3% | 92.3% | 4 µg/mL (≈ 11.9 µM) | – | – | – | –
12 | CCCCCCCCC/C=C/c1cc(=O)c2ccccc2n1CCCCC | 0.38% | 41.6% | 4 µg/mL (≈ 10.9 µM) | – | – | – | –
13 | C#CCn1c(/C=C/CCCCCCCCCC)cc(=O)c2ccccc21 | 0.64% | 40.7% | 64 µg/mL (≈ 183 µM) | – | – | – | –
14 | CCCCCCCCCC/C=C/c1cc(=O)c2ccccc2n1CCCC | 0.45% | 42.4% | 4 µg/mL (≈ 10.9 µM) | – | – | – | –
15 | C=CCn1c(/C=C/CCCCCCCCCCC)cc(=O)c2ccccc21 | 1.06% | 17.9% | 4 µg/mL (≈ 10.9 µM) | – | – | – | –
16 | CCCCCCCCCCC/C=C/c1cc(=O)c2ccccc2n1CCCCC | 0.25% | 11.7% | 128 µg/mL (≈ 324 µM) | – | – | – | –
17 | CCCCCCCCCCCC/C=C/c1cc(=O)c2ccccc2n1CCC | 0.72% | 42.6% | 16 µg/mL (≈ 41.9 µM) | – | – | – | –
18 | C=CCn1c(/C=C/CCCCCCCCCCCC)cc(=O)c2ccccc21 | 0.7% | 98.2% | 16 µg/mL (≈ 42.2 µM) | – | – | – | –
19 | C#CCn1c(/C=C/CCCCCCCCCCCC)cc(=O)c2ccccc21 | 10% | 100% | 128 µg/mL (≈ 339 µM) | – | – | – | –
20 | CCCCCCCCCCCC/C=C/c1cc(=O)c2ccccc2n1CCCC | 0.51% | 10.9% | 128 µg/mL (≈ 324 µM) | – | – | – | –
21 | O=C(O)c1cn(C2CC2)c2cc(N3CCNCC3)c(F)cc2c1=O [CIPROFLOXACIN] | – | – | 0.125 µg/mL (≈ 0.377 µM) | – | – | – | –
22 | CC[C@@H](CO)NCCN[C@@H](CC)CO [ETHAMBUTOL] | – | – | 2 µg/mL (≈ 9.79 µM) | 4 µg/mL (≈ 19.6 µM) | 4 µg/mL (≈ 19.6 µM) | 16 µg/mL (≈ 78.3 µM) | –
23 | NNC(=O)c1ccncc1 [ISONIAZID] | – | – | 4 µg/mL (≈ 29.2 µM) | 16 µg/mL (≈ 117 µM) | 4 µg/mL (≈ 29.2 µM) | 1 µg/mL (≈ 7.29 µM) | –
24 | CC[C@]1(O)C[C@@H]2CN(CCc3c([nH]c4ccccc34)[C@@](C(=O)OC)(c3cc4c(cc3OC)N(C)[C@H]3[C@@](O)(C(=O)OC)[C@H](OC(C)=O)[C@]5(CC)C=CCN6CC[C@]43[C@@H]65)C2)C1 [VINBLASTINE] | – | – | – | – | – | – | 60.1%
